Measured values published in ChEMBL document CHEMBL1137460, “Fluorinated pyrazole acids are agonists of the high affinity niacin receptor GPR109a” (Bioorg Med Chem Lett, 2007).
The source made the active and inactive calls. The rule behind the calls is not given here.

Legend:
[1] = molecular target: T1, Hydroxycarboxylic acid receptor 3 (Homo sapiens, UniProt P49019); test: Agonist activity at human GPR109b expressed in human adipocytes assessed as decrease in intracellular cAMP level by HTRF assay; type: functional, cell-based
Outline: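 Whole-cell cAMP Dynamic2 HTRF assay at GPR109b. Results are given as pEC50, the negative log of molar EC50, with log SD errors and n in parentheses. Compounds with no response are marked not active. Efficacy is judged relative to niacin.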

[2] = molecular target: T1, Hydroxycarboxylic acid receptor 3; test: Agonist activity at human GPR109b […] assessed as decrease in intracellular cAMP level upto 50 uM by HTRF assay; type: functional, cell-based
Rattus norvegicus [3] = test: Reduction in 4-fluoro-5-methyl-pyrazole-3-carboxylic acid-induced plasma free fatty acid level in fasted male Sprague-Dawley rat at 10 mg/kg; type: functional, organism-based; design: dose 10 mg/kg
Outline: (§1)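 Fasted male Sprague–Dawley rats dosed orally at 0.1, 1 or 10 mg/kg. Plasma free fatty acid levels are followed over time, with 10 mg/kg oral niacin as the comparator.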

Rattus norvegicus [4] = test: Reduction in 4-fluoro-5-methyl-pyrazole-3-carboxylic acid-induced plasma free fatty acid level in fasted male Sprague-Dawley rat at 1 mg/kg; type: functional, organism-based; design: dose 1 mg/kg; outline: as §1
Mus musculus = test: Effect on cutaneous flushing response in C57BL/6 mouse at 100 mg/kg; type: functional, organism-based; design: dose 100 mg/kg
Outline: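 Male C57 Bl/6 mice given 100 mg/kg. Cutaneous vasodilation is measured as a surrogate for flushing.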

T1 sequence (P49019 whole entry): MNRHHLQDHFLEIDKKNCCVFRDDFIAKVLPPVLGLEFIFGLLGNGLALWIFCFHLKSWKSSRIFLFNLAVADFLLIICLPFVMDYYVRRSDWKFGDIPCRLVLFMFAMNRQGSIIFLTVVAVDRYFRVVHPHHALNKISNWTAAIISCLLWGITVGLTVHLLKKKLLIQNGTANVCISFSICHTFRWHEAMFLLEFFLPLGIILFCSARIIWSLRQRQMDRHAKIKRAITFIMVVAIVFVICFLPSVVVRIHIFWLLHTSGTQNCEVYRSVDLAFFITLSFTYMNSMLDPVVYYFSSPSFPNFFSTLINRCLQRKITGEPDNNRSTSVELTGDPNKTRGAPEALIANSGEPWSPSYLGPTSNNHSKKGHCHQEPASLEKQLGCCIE

Row | Compound | Activity [1] | Activity [2] | other results
1 | CCCCc1[nH]nc(-c2nnn[nH]2)c1F | inactive | inactive | –
2 | Cc1[nH]nc(-c2nnn[nH]2)c1F | inactive | inactive | –
3 | CC(C)c1cc(C(=O)O)n[nH]1 | – | – | EC50 ([1]; read-out: Log EC50 (converted)): 41.7 µM
4 | O=C(O)c1cc(C2CCC2)n[nH]1 | inactive | inactive | –
5 | CCCc1cc(-c2nnn[nH]2)n[nH]1 | – | – | EC50 ([1]; read-out: EC50): 860 µM; EC50 ([1]; read-out: Log EC50 (converted)): 0.724 µM
6 | c1c(-c2nnn[nH]2)n[nH]c1C1CC1 | – | – | EC50 ([1]; read-out: EC50): 3.6 µM; EC50 ([1]; read-out: Log EC50 (converted)): 3.24 µM
7 | CCCCc1cc(-c2nnn[nH]2)n[nH]1 | – | – | EC50 ([1]; read-out: Log EC50 (converted)): 7.59 µM
8 | O=C(O)c1cccnc1 [NIACIN] | – | – | EC50 ([1]; read-out: Log EC50 (converted)): 75.9 µM
9 | CCc1[nH]nc(-c2nnn[nH]2)c1F | – | – | EC50 ([1]; read-out: Log EC50 (converted)): 12.3 µM
10 | CCCCc1cc(C(=O)O)n[nH]1 | – | – | EC50 ([1]; read-out: Log EC50 (converted)): 11.7 µM
11 | CCCCCc1cc(C(=O)O)[nH]n1 | – | – | EC50 ([1]; read-out: Log EC50 (converted)): 18.6 µM
12 | Cc1cc(-c2nnn[nH]2)n[nH]1 | – | inactive | –
13 | c1cc(-c2nnn[nH]2)n[nH]1 | – | inactive | –
14 | CC(C)c1cc(-c2nnn[nH]2)n[nH]1 | – | inactive | –
15 | Fc1c(-c2nnn[nH]2)n[nH]c1C1CC1 | inactive | inactive | –

Second part, led by results:

Row | Activity [1] | Activity [2] | Compound | other results
16 | inactive | inactive | CCCc1cc(C(=O)O)n[nH]1 | –
17 | inactive | inactive | CCc1[nH]nc(C(=O)O)c1F | –
18 | inactive | inactive | CCCCc1[nH]nc(C(=O)O)c1Br | –
19 | inactive | inactive | O=C(O)c1cc(C2CC2)n[nH]1 | –
20 | inactive | inactive | CCCCc1[nH]nc(C(=O)O)c1F | –
21 | inactive | inactive | O=C(O)c1cc[nH]n1 | –
22 | inactive | inactive | Cc1[nH]nc(C(=O)O)c1Cl | –
23 | inactive | inactive | CCc1[nH]nc(C(=O)O)c1C | –
24 | inactive | inactive | CCc1cc(C(=O)O)[nH]n1 | –
25 | inactive | inactive | Cc1[nH]nc(C(=O)O)c1F | Activity (Rattus norvegicus [3]): Active; Activity (Rattus norvegicus [4]): Active; Activity (Mus musculus): Active
26 | inactive | inactive | O=C(O)c1n[nH]c(C2CC2)c1F | –
27 | inactive | inactive | Cc1cc(C(=O)O)n[nH]1 | –
